Each block holds one molecule with its values, some of them ahead of it. Residues, ends and D or L forms follow the SMILES beside them.
How the values were obtained:
[1] = target: T1, Integrin alpha-IIb/beta-3 (Homo sapiens, UniProt P05106+P08514); assay: Ability to inhibit the aggregation of fixed human platelets; type: functional
How it was run: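 Human gel-filtered platelets activated with α-thrombin 1 U/mL (final) for 2 min at room temperature, then thrombin inhibitor 20 μM, fixed in 0.5% paraformaldehyde for 30 min, washed and resuspended at 2×10^8 cells/mL in Tyrode's-HSA. Compound preincubated 1 min with the suspension. Rate relative to no-antagonist control; IC50 calculated.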
Target sequence in this assay (P05106 27-788 limits assumed): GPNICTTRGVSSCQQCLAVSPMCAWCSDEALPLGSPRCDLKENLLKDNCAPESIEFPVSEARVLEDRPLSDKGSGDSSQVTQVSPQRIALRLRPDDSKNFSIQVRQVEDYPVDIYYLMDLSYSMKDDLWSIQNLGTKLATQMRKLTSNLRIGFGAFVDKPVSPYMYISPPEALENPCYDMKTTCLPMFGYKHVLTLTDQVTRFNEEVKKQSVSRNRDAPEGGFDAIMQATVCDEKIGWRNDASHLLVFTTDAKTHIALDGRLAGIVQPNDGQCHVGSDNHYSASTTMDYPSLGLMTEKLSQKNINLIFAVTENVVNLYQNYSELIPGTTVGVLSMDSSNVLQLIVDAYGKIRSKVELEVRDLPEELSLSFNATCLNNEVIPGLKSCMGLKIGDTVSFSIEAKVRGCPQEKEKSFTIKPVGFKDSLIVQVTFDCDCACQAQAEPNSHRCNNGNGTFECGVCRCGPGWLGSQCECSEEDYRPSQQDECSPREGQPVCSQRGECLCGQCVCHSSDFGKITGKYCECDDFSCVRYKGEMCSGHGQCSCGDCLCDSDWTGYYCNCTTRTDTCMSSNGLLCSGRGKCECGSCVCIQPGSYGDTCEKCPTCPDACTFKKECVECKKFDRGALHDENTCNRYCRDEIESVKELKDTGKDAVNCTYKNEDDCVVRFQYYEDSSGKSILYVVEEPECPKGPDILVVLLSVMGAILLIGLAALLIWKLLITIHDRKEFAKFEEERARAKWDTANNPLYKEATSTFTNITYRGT
Target sequence in this assay (P08514 32-887 limits assumed): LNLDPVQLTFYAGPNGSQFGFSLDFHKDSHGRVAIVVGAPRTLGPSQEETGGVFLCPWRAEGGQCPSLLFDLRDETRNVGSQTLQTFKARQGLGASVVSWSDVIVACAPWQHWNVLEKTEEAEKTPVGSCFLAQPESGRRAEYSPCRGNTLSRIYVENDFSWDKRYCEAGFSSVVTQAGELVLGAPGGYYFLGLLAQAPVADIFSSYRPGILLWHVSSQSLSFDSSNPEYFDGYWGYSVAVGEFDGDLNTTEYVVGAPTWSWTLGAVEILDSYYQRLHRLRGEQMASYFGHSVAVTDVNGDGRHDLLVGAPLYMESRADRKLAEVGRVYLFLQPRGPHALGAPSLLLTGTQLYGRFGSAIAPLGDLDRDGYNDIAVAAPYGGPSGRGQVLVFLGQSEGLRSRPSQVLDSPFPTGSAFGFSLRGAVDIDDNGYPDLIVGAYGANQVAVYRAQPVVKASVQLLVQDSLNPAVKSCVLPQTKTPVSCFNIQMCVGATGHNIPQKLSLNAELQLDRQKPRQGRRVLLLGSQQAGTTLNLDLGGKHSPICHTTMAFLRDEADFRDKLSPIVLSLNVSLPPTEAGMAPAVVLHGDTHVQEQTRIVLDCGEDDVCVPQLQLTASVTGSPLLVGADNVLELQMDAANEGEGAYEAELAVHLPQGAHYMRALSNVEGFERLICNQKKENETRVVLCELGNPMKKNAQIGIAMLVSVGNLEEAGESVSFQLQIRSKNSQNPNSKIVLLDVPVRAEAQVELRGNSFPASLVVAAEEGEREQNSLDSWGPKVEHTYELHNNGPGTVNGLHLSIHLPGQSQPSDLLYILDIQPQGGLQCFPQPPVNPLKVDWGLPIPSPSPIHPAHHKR
Target sequence in this assay (P08514 891-1039 limits assumed): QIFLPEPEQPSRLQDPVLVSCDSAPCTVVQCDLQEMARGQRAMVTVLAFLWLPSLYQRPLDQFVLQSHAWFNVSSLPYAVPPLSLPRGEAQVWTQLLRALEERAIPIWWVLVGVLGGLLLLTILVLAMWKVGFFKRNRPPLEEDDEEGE

[2] = target: T1, Integrin alpha-IIb/beta-3; assay: Inhibition of radiolabeled fibrinogen binding to activated human platelets; type: functional
How it was run: (§1)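 Washed human platelets at 1×10^8/mL in Tyrode's buffer, run in duplicate. Inhibitor and labelled fibrinogen added before agonist, either TRAP (SFLLRN-NH2) 100 μM or ADP 10 μM. Incubated 30 min at room temperature, spun through a 20% sucrose cushion, pellet γ-counted. IC50 determined.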
Target sequence in this assay (P05106 27-788 limits assumed): as the sequence (P05106 27-788 limits assumed) above
Target sequence in this assay (P08514 32-887 limits assumed): as the sequence (P08514 32-887 limits assumed) above
Target sequence in this assay (P08514 891-1039 limits assumed): as the sequence (P08514 891-1039 limits assumed) above

[3] = target: T1, Integrin alpha-IIb/beta-3; assay: Inhibition of radiolabeled fibrinogen binding to activated human platelets.; type: functional; how it was run: as §1
Target sequence in this assay (P05106 27-788 limits assumed): as the sequence (P05106 27-788 limits assumed) above
Target sequence in this assay (P08514 32-887 limits assumed): as the sequence (P08514 32-887 limits assumed) above
Target sequence in this assay (P08514 891-1039 limits assumed): as the sequence (P08514 891-1039 limits assumed) above

[4] = Compound was evaluated for the rate of degradation by Carboxypeptidase A.; type: ADME
How it was run: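 Bovine pancreatic carboxypeptidase A diluted in 5% LiCl, activity checked with hippuryl-L-phenylalanine. Substrate made up at 1.0 mM in 0.05 M Tris with 1.0 M NaCl, pH 7.5, then combined with enzyme (2.0 units total). Incubated 60 min at room temperature, with hydrolysis followed by HPLC every 9 min. Rate of hydrolysis normalized to 1 unit of enzyme.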

[5] = target: Integrin alpha-V/beta-3 (Homo sapiens); assay: Inhibition of HUVEC adhesion to fibronectin-coated plates
[6] = target: Integrin alpha-V/beta-3 (Homo sapiens); assay: Inhibition of HUVEC adhesion to vitronectin-coated plates
[7] = target: Integrin alpha-V/beta-3 (Homo sapiens); assay: Inhibition of HUVEC adhesion to fibrinogen-coated plates
[8] = target: T1, Integrin alpha-IIb/beta-3; assay: Inhibition of ex vivo platelet aggregation after 6 hr treatment; type: functional; conditions: concentration not given here
How it was run: (§2)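 Mongrel dogs of either sex dosed by intragastric gavage, compound dissolved in deionized water. Citrated venous blood drawn 10 min predose and at 1, 3, 6, 12 and 24 h. PRP adjusted to 300 000 platelets/μL, stirred at 37 °C, primed with epinephrine 1 μM, then ADP 10 μM added. Light-transmission slope read in duplicate, expressed as % decrease versus predose PRP. Mean of at least two dogs per dose.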

[9] = target: T1, Integrin alpha-IIb/beta-3; assay: Inhibition of ex vivo platelet aggregation after 3 hr treatment; type: functional; conditions: concentration not given here; how it was run: as §2
[10] = target: T1, Integrin alpha-IIb/beta-3; assay: Inhibition of ex vivo platelet aggregation after 1 hr treatment; type: functional; conditions: concentration not given here; how it was run: as §2
[11] = target: T1, Integrin alpha-IIb/beta-3; assay: Percent inhibition of ex vivo platelet aggregation after 6 hours of administration; type: functional, organism-based; conditions: concentration not given here; how it was run: as §2
[12] = target: T1, Integrin alpha-IIb/beta-3; assay: Percent inhibition of ex vivo platelet aggregation after 3 hours of administration; type: functional, organism-based; conditions: concentration not given here; how it was run: as §2
[13] = target: T1, Integrin alpha-IIb/beta-3; assay: Percent inhibition of ex vivo platelet aggregation after 1 hour of administration; type: functional, organism-based; conditions: concentration not given here; how it was run: as §2

Structure (SMILES): CCOC(=O)[C@H](CC1CCCCC1)NC(=O)[C@H](CC(=O)O)NC(=O)CN(CC)C(=O)CCCC1CCNCC1
IC50 [1]: 0.064 µM
IC50 [2]: 0.016 µM

Structure (SMILES): CCN(CC(=O)N[C@@H](CC(=O)O)C(=O)N[C@@H](CC1CCCCC1)C(=O)O)C(=O)CCCC1CCNCC1
IC50 [5]: > 1750 µM
IC50 [1]: 0.026 µM
IC50 [3]: 0.017 µM
IC50 [6]: > 1650 µM
Activity [4]: 0.6 nmol/min/unit
IC50 [7]: 1010 µM

Structure (SMILES): CCN(CC(=O)N[C@@H](CC(=O)O)C(=O)N[C@@H](CC1CCCCC1)C(N)=O)C(=O)CCCC1CCNCC1
IC50 [5]: > 2400 µM
IC50 [1]: 0.097 µM
IC50 [3]: 0.028 µM
IC50 [7]: > 2350 µM

Structure (SMILES): CC(C)[C@H](NC(=O)[C@H](CC(=O)O)NC(=O)CNC(=O)[C@@H](N)CCCNC(=N)N)C(=O)O (H-RGDV-OH)
IC50 [1]: 10 µM

Structure (SMILES): CCN(CC(=O)N[C@@H](CC(=O)O)C(=O)N[C@H](C(=O)O)C1CCCCC1)C(=O)CCCC1CCNCC1
IC50 [1]: 0.032 µM

Structure (SMILES): CCN(CC(=O)N[C@@H](CC(=O)O)C(=O)N[C@@H](CC1CCCC2CCCCC21)C(=O)O)C(=O)CCCC1CCNCC1 (stereo partly specified)
IC50 [1]: 0.019 µM
IC50 [2]: 0.011 µM

Structure (SMILES): CCN(CC(=O)N[C@@H](CC(=O)O)C(=O)N[C@@H](C(=O)O)C(C)C)C(=O)CCCC1CCNCC1
IC50 [1]: 0.72 µM
IC50 [2]: 0.26 µM

Structure (SMILES): CCN(CC(=O)N[C@@H](CC(=O)O)C(=O)N[C@@H](CC1CCCCCC1)C(=O)O)C(=O)CCCC1CCNCC1
IC50 [1]: 0.032 µM

Structure (SMILES): CCN(CC(=O)N[C@@H](CC(=O)O)C(=O)N[C@H](C(=O)O)C(C)C)C(=O)CCCC1CCNCC1
IC50 [1]: 0.027 µM
inhibition [11]: 20%
inhibition [12]: 66%
inhibition [13]: 80%
IC50 [2]: 0.008 µM

Structure (SMILES): CC(C)[C@H](NC(=O)[C@H](CC(=O)O)NC(=O)CNC(=O)CCCC1CCNCC1)C(=O)O
IC50 [1]: 1.06 µM
inhibition [12]: 0%
inhibition [13]: 47%

Structure (SMILES): CCN(CC(=O)N[C@@H](CC(=O)O)C(=O)N[C@@H](CC1CCCCCCC1)C(=O)O)C(=O)CCCC1CCNCC1
IC50 [1]: 0.078 µM

Structure (SMILES): CCN(CC(=O)N[C@@H](CC(=O)O)C(=O)N[C@@H](CC(C)(C)C)C(=O)O)C(=O)CCCC1CCNCC1
IC50 [1]: 0.082 µM
IC50 [2]: 0.072 µM

The next lines start with the values.

IC50 [1]: 0.11 µM
IC50 [3]: 0.022 µM
Activity [4]: 3.1 nmol/min/unit
Structure (SMILES): CCN(CC(=O)N[C@@H](CC(=O)O)C(=O)N[C@@H](Cc1cccc2ccccc12)C(=O)O)C(=O)CCCC1CCNCC1

IC50 [1]: 0.053 µM
Structure (SMILES): CCN(CC(=O)N[C@@H](CC(=O)O)C(=O)N[C@@H](CCCC1CCCCC1)C(=O)O)C(=O)CCCC1CCNCC1

IC50 [1]: 0.129 µM
Structure (SMILES): CCN(CC(=O)N[C@@H](CC(=O)O)C(=O)N[C@@H](CO)CC1CCCCC1)C(=O)CCCC1CCNCC1

IC50 [1]: 0.064 µM
Structure (SMILES): CCN(CC(=O)N[C@@H](CC(=O)O)C(=O)N[C@@H](Cc1ccccc1)C(=O)O)C(=O)CCCC1CCNCC1

IC50 [1]: 0.77 µM
Structure (SMILES): CCN(CC(=O)N[C@@H](CC(=O)O)C(=O)N[C@H](C(=O)O)C(C)C)C(=O)CCC1CCNCC1

IC50 [1]: 0.072 µM
IC50 [3]: 0.01 µM
Structure (SMILES): CCN(CC(=O)N[C@@H](CC(=O)O)C(=O)NCCC1CCCCC1)C(=O)CCCC1CCNCC1

IC50 [1]: 0.13 µM
IC50 [2]: 0.011 µM
Activity [4]: 7.4 nmol/min/unit
Structure (SMILES): CCCC[C@H](NC(=O)[C@H](CC(=O)O)NC(=O)CN(CC)C(=O)CCCC1CCNCC1)C(=O)O

IC50 [1]: 0.21 µM
Structure (SMILES): CCN(CC(=O)N[C@@H](CC(=O)O)C(=O)N[C@H](C(=O)O)C(C)C)C(=O)CCCCC1CCNCC1

inhibition [8]: 0%
inhibition [9]: 0%
inhibition [10]: 23%
Structure (SMILES): CCN(CC(=O)N[C@@H](CC(=O)O)C(=O)N[C@H](C(=O)O)C(C)C)C(=O)CCCCN=C(N)N

IC50 [1]: 0.47 µM
Structure (SMILES): CCN(CC(=O)N[C@@H](CC(=O)O)C(=O)N[C@H](C(=O)O)C(C)C)C(=O)CCCCCNC(=N)N

IC50 ([5]; huvec): > 2400 µM
IC50 [1]: 0.031 µM
IC50 [3]: 0.011 µM
IC50 ([6]; huvec): > 2500 µM
IC50 ([7]; huvec): 1930 µM
Structure (SMILES): CCN(CC(=O)N[C@@H](CC(=O)O)C(=O)N[C@@H](CCC1CCCCC1)C(=O)O)C(=O)CCCC1CCNCC1

IC50 [1]: 0.096 µM
Structure (SMILES): CCN(CC(=O)N[C@@H](CC(=O)O)C(=O)N[C@@H](CC1CCC2CCCCC2C1)C(=O)O)C(=O)CCCC1CCNCC1 (stereo partly specified)

IC50 [3]: 0.022 µM
Structure (SMILES): CCN(CC(=O)N[C@@H](CC(=O)O)C(=O)N[C@@H](Cc1ccc2ccccc2c1)C(=O)O)C(=O)CCCC1CCNCC1

IC50 [1]: 0.047 µM
Structure (SMILES): CCN(CC(=O)N[C@@H](CC(=O)O)C(=O)N[C@@H](CC1CCCC1)C(=O)O)C(=O)CCCC1CCNCC1

IC50 [1]: 1.37 µM
Structure (SMILES): CCN(CC(=O)N[C@@H](CC(=O)O)C(=O)N[C@H](CC1CCCCC1)C(=O)O)C(=O)CCCC1CCNCC1
